Source: ChEMBL document CHEMBL1142938 (J Med Chem, 2007)
pKi: −log10 of the molar value.

target: T1, Adenosine receptor A1 (Homo sapiens, UniProt P30542); test: Displacement of [3H]CCPA from human recombinant adenosine A1 receptor expressed in CHO cells; format: cell-based
T1 sequence (P30542 whole entry): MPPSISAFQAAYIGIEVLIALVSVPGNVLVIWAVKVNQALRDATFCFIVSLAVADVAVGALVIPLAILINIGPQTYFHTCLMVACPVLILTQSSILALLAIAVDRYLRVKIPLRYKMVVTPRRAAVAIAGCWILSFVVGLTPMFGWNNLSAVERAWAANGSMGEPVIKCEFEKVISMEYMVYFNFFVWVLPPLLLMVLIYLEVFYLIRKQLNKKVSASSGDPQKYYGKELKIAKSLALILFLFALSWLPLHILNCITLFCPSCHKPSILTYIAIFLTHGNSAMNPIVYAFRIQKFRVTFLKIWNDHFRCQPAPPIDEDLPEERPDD

**Q.** With `CNC(=O)[C@H]1O[C@@H](n2cnc3c(NOC)nc(C#Cc4ccccn4)nc32)[C@H](O)[C@@H]1O` as the compound, how does the pKi read?
**A.** 5.40

**Q.** `CNC(=O)[C@H]1O[C@@H](n2cnc3c(NOC)nc(C#Cc4ccc(C(C)=O)cc4)nc32)[C@H](O)[C@@H]1O` was tested. Which pKi did it give?
**A.** 4.27

**Q.** With `CONc1nc(C#Cc2ccncc2)nc2c1ncn2[C@@H]1O[C@H](CO)[C@@H](O)[C@H]1O` as the compound, how does the pKi read?
**A.** 5.92

**Q.** How did the pKi turn out when `CONc1nc(C#CCC(C)O)nc2c1ncn2[C@@H]1O[C@H](CO)[C@@H](O)[C@H]1O` (stereo partly drawn) was run?
**A.** 7.02

**Q.** With `CONc1nc(C#Cc2ccc(C(C)=O)cc2)nc2c1ncn2[C@@H]1O[C@H](CO)[C@@H](O)[C@H]1O` as the compound, how does the pKi read?
**A.** 5.89

**Q.** How did the pKi turn out when `CCCCC#Cc1nc(NOC)c2ncn([C@@H]3O[C@H](CO)[C@@H](O)[C@H]3O)c2n1` was run?
**A.** 7.01

**Q.** With `CNC(=O)[C@H]1O[C@@H](n2cnc3c(NOC)nc(C#Cc4ccc(F)cc4)nc32)[C@H](O)[C@@H]1O` as the compound, how does the pKi read?
**A.** 5.52

**Q.** How did the pKi turn out when `CONc1nc(C#Cc2ccc(OC)cc2)nc2c1ncn2[C@@H]1O[C@H](CO)[C@@H](O)[C@H]1O` was run?
**A.** 5.73

target: Adenosine receptor A2a (Homo sapiens, UniProt P29274); test: Displacement of [3H]NECA from human recombinant adenosine A2A receptor expressed in CHO cells; format: cell-based
Sequence (P29274 whole entry): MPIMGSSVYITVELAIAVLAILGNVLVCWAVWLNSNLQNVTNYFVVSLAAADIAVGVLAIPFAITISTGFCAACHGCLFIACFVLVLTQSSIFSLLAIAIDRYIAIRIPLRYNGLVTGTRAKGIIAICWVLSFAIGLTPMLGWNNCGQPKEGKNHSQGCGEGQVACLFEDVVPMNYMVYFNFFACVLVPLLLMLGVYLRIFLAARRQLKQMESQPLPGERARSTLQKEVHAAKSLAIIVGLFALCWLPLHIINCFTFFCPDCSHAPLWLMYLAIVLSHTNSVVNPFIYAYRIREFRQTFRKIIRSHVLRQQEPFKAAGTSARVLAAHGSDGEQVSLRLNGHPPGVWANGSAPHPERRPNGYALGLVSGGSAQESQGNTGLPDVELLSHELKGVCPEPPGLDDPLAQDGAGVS
In short: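 Competition binding with [3H]NECA at 30 nM on stably transfected CHO cells. Nonspecific binding defined with 1 mM theophylline. Dissociation constants (Ki) obtained by nonlinear curve fitting.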

**Q.** `CNC(=O)[C@H]1O[C@@H](n2cnc3c(NOC)nc(C#Cc4ccccn4)nc32)[C@H](O)[C@@H]1O` was tested. Which pKi did it give?
**A.** 4.74

**Q.** `CNC(=O)[C@H]1O[C@@H](n2cnc3c(NOC)nc(C#Cc4ccc(C(C)=O)cc4)nc32)[C@H](O)[C@@H]1O` was tested. Which pKi did it give?
**A.** 4.98

**Q.** `CONc1nc(C#Cc2ccncc2)nc2c1ncn2[C@@H]1O[C@H](CO)[C@@H](O)[C@H]1O` was tested. Which pKi did it give?
**A.** 5.20

**Q.** How did the pKi turn out when `CONc1nc(C#CCC(C)O)nc2c1ncn2[C@@H]1O[C@H](CO)[C@@H](O)[C@H]1O` (stereo partly drawn) was run?
**A.** 6.12

**Q.** `CONc1nc(C#Cc2ccc(C(C)=O)cc2)nc2c1ncn2[C@@H]1O[C@H](CO)[C@@H](O)[C@H]1O` was tested. Which pKi did it give?
**A.** 5.57

**Q.** With `CCCCC#Cc1nc(NOC)c2ncn([C@@H]3O[C@H](CO)[C@@H](O)[C@H]3O)c2n1` as the compound, how does the pKi read?
**A.** 6.57

**Q.** How did the pKi turn out when `CNC(=O)[C@H]1O[C@@H](n2cnc3c(NOC)nc(C#Cc4ccc(F)cc4)nc32)[C@H](O)[C@@H]1O` was run?
**A.** 4.73

**Q.** How did the pKi turn out when `CONc1nc(C#Cc2ccc(OC)cc2)nc2c1ncn2[C@@H]1O[C@H](CO)[C@@H](O)[C@H]1O` was run?
**A.** 5.75

target: T2, Adenosine receptor A3 (Homo sapiens, UniProt P0DMS8); test: Displacement of [3H]NECA from human recombinant adenosine A3 receptor expressed in CHO cells; format: cell-based
T2 sequence (P0DMS8 whole entry): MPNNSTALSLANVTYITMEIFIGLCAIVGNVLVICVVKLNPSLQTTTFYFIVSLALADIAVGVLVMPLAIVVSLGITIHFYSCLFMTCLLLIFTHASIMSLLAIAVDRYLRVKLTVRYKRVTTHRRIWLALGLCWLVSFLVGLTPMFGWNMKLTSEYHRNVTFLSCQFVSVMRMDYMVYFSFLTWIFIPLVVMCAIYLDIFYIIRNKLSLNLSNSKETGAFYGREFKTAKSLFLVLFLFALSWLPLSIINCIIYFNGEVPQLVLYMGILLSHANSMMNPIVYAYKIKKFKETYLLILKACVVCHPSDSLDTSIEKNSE
In short: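 [3H]NECA used at 10 nM as radioligand in competition experiments, stably transfected CHO cells. Nonspecific binding defined with 1 mM theophylline. Ki from nonlinear curve fitting.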

**Q.** `CNC(=O)[C@H]1O[C@@H](n2cnc3c(NOC)nc(C#Cc4ccccn4)nc32)[C@H](O)[C@@H]1O` was tested. Which pKi did it give?
**A.** 8.96

**Q.** With `CNC(=O)[C@H]1O[C@@H](n2cnc3c(NOC)nc(C#Cc4ccc(C(C)=O)cc4)nc32)[C@H](O)[C@@H]1O` as the compound, how does the pKi read?
**A.** 8.60

**Q.** With `CONc1nc(C#Cc2ccncc2)nc2c1ncn2[C@@H]1O[C@H](CO)[C@@H](O)[C@H]1O` as the compound, how does the pKi read?
**A.** 8.22

**Q.** With `CONc1nc(C#CCC(C)O)nc2c1ncn2[C@@H]1O[C@H](CO)[C@@H](O)[C@H]1O` (stereo partly drawn) as the compound, how does the pKi read?
**A.** 8.27

**Q.** How did the pKi turn out when `CONc1nc(C#Cc2ccc(C(C)=O)cc2)nc2c1ncn2[C@@H]1O[C@H](CO)[C@@H](O)[C@H]1O` was run?
**A.** 8.52

**Q.** With `CCCCC#Cc1nc(NOC)c2ncn([C@@H]3O[C@H](CO)[C@@H](O)[C@H]3O)c2n1` as the compound, how does the pKi read?
**A.** 8.55

**Q.** With `CNC(=O)[C@H]1O[C@@H](n2cnc3c(NOC)nc(C#Cc4ccc(F)cc4)nc32)[C@H](O)[C@@H]1O` as the compound, how does the pKi read?
**A.** 8.72

**Q.** How did the pKi turn out when `CONc1nc(C#Cc2ccc(OC)cc2)nc2c1ncn2[C@@H]1O[C@H](CO)[C@@H](O)[C@H]1O` was run?
**A.** 8.37

target: Adenosine receptors; A1 & A3 (Homo sapiens) (UniProt P30542+P0DMS8); test: Selectivity for human adenosine A3 receptor over human adenosine A1 receptor; format: protein assay

**Q.** For `CNC(=O)[C@H]1O[C@@H](n2cnc3c(NOC)nc(C#Cc4ccccn4)nc32)[C@H](O)[C@@H]1O`, which Ratio Ki is on record?
**A.** 3600

**Q.** With `CNC(=O)[C@H]1O[C@@H](n2cnc3c(NOC)nc(C#Cc4ccc(C(C)=O)cc4)nc32)[C@H](O)[C@@H]1O` as the compound, how does the Ratio Ki read?
**A.** 21500

**Q.** How did the Ratio Ki turn out when `CONc1nc(C#Cc2ccncc2)nc2c1ncn2[C@@H]1O[C@H](CO)[C@@H](O)[C@H]1O` was run?
**A.** 198

**Q.** `CONc1nc(C#CCC(C)O)nc2c1ncn2[C@@H]1O[C@H](CO)[C@@H](O)[C@H]1O` (stereo partly drawn) was tested. Which Ratio Ki did it give?
**A.** 18

**Q.** `CONc1nc(C#Cc2ccc(C(C)=O)cc2)nc2c1ncn2[C@@H]1O[C@H](CO)[C@@H](O)[C@H]1O` was tested. Which Ratio Ki did it give?
**A.** 427

**Q.** For `CCCCC#Cc1nc(NOC)c2ncn([C@@H]3O[C@H](CO)[C@@H](O)[C@H]3O)c2n1`, which Ratio Ki is on record?
**A.** 35

**Q.** With `CNC(=O)[C@H]1O[C@@H](n2cnc3c(NOC)nc(C#Cc4ccc(F)cc4)nc32)[C@H](O)[C@@H]1O` as the compound, how does the Ratio Ki read?
**A.** 1600

**Q.** `CONc1nc(C#Cc2ccc(OC)cc2)nc2c1ncn2[C@@H]1O[C@H](CO)[C@@H](O)[C@H]1O` was tested. Which Ratio Ki did it give?
**A.** 435

target: Adenosine receptors; A2a & A3 (Homo sapiens) (UniProt P0DMS8+P29274); test: Selectivity for human adenosine A3 receptor over human adenosine A2A receptor; format: protein assay

**Q.** How did the Ratio Ki turn out when `CNC(=O)[C@H]1O[C@@H](n2cnc3c(NOC)nc(C#Cc4ccccn4)nc32)[C@H](O)[C@@H]1O` was run?
**A.** 16400

**Q.** For `CNC(=O)[C@H]1O[C@@H](n2cnc3c(NOC)nc(C#Cc4ccc(C(C)=O)cc4)nc32)[C@H](O)[C@@H]1O`, which Ratio Ki is on record?
**A.** 4200

**Q.** How did the Ratio Ki turn out when `CONc1nc(C#Cc2ccncc2)nc2c1ncn2[C@@H]1O[C@H](CO)[C@@H](O)[C@H]1O` was run?
**A.** 1100

**Q.** How did the Ratio Ki turn out when `CONc1nc(C#CCC(C)O)nc2c1ncn2[C@@H]1O[C@H](CO)[C@@H](O)[C@H]1O` (stereo partly drawn) was run?
**A.** 140

**Q.** With `CONc1nc(C#Cc2ccc(C(C)=O)cc2)nc2c1ncn2[C@@H]1O[C@H](CO)[C@@H](O)[C@H]1O` as the compound, how does the Ratio Ki read?
**A.** 893

**Q.** With `CCCCC#Cc1nc(NOC)c2ncn([C@@H]3O[C@H](CO)[C@@H](O)[C@H]3O)c2n1` as the compound, how does the Ratio Ki read?
**A.** 95

**Q.** How did the Ratio Ki turn out when `CNC(=O)[C@H]1O[C@@H](n2cnc3c(NOC)nc(C#Cc4ccc(F)cc4)nc32)[C@H](O)[C@@H]1O` was run?
**A.** 9800

**Q.** `CONc1nc(C#Cc2ccc(OC)cc2)nc2c1ncn2[C@@H]1O[C@H](CO)[C@@H](O)[C@H]1O` was tested. Which Ratio Ki did it give?
**A.** 414

target: T3, Adenosine receptor A3 (Homo sapiens) (UniProt P0DMS8); test: Activity at human adenosine A3 receptor assessed as inhibition of forskolin-stimulated cAMP production in CHO cells; format: functional, cell-based; set-up: concentration or dose not given beside the values
T3 sequence (whole entry): T2 sequence (P0DMS8 whole entry)

**Q.** For `CNC(=O)[C@H]1O[C@@H](n2cnc3c(NOC)nc(C#Cc4ccccn4)nc32)[C@H](O)[C@@H]1O`, which Activity is on record?
**A.** 34%

**Q.** For `CNC(=O)[C@H]1O[C@@H](n2cnc3c(NOC)nc(C#Cc4ccc(C(C)=O)cc4)nc32)[C@H](O)[C@@H]1O`, which Activity is on record?
**A.** 41%

**Q.** For `CONc1nc(C#Cc2ccc(C(C)=O)cc2)nc2c1ncn2[C@@H]1O[C@H](CO)[C@@H](O)[C@H]1O`, which Activity is on record?
**A.** 81%
